From ChEMBL document CHEMBL3797186, “Single Residue Substitutions That Confer Voltage-Gated Sodium Ion Channel Subtype Selectivity in the NaV1.7 Inhibitory Peptide GpTx-1” (J Med Chem, 2016)
Positions of bridges follow the written chain, without caps; N, C: chain ends. Residues, ends and D or L forms follow the SMILES beside them.

Legend:
[1] = target: Sodium channel protein type 9 subunit alpha (Homo sapiens, UniProt Q15858); test: Inhibition of human Nav1.7 expressed in HEK293 cells assessed as inward peak current by ion-works quattro patch clamp electrophysiology method; assay type: cell-based
Sequence of Sodium channel protein type 9 subunit alpha (Q15858 whole entry): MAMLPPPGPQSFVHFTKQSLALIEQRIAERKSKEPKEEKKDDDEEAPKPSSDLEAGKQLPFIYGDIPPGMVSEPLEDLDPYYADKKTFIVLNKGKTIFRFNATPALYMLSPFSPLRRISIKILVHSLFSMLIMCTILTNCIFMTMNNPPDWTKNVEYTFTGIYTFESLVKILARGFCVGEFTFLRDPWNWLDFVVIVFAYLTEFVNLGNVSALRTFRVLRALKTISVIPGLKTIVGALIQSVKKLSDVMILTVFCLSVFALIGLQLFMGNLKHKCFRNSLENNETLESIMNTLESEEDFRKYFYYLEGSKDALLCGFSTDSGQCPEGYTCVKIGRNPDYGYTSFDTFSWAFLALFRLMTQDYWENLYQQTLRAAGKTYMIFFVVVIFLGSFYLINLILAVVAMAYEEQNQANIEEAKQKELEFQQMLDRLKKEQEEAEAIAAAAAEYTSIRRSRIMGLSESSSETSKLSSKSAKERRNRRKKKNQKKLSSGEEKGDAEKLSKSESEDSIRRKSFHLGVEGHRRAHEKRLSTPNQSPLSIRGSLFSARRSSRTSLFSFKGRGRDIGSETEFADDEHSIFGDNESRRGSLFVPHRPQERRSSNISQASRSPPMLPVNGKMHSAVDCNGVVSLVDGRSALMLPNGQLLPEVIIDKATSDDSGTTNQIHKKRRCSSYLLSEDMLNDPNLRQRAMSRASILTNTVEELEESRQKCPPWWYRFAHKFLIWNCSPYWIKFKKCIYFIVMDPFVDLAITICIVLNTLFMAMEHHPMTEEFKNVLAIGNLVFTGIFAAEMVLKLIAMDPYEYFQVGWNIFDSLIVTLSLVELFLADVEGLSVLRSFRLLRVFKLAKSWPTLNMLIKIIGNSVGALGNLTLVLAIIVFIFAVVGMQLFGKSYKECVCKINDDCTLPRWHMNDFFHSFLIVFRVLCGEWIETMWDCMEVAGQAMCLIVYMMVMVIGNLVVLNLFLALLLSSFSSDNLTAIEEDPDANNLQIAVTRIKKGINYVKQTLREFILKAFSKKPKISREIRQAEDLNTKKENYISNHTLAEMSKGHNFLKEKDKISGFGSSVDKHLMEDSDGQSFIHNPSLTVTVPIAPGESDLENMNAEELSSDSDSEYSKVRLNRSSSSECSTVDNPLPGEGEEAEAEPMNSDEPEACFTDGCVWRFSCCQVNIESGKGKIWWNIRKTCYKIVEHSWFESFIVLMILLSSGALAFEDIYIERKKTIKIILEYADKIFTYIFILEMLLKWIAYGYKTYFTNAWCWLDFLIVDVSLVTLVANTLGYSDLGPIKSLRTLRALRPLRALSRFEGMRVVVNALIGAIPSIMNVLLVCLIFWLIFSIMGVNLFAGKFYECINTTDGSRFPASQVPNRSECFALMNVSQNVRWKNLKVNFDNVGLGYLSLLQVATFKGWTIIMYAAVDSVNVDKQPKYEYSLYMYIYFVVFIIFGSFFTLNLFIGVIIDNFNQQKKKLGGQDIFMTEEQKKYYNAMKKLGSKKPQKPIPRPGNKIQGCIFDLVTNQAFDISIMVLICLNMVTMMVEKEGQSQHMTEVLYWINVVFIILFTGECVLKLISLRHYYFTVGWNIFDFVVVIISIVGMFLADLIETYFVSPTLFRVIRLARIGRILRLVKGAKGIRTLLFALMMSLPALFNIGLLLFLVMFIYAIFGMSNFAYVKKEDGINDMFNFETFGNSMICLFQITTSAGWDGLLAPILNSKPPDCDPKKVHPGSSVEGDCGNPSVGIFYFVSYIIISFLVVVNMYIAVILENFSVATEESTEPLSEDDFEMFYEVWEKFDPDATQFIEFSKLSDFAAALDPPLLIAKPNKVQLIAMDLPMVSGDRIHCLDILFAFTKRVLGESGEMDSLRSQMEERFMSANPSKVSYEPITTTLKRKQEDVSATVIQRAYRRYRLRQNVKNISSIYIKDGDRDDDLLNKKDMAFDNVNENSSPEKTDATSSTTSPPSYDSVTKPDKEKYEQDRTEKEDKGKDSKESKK

[2] = target: Sodium channel protein type 5 subunit alpha (Homo sapiens, UniProt Q14524); test: Inhibition of human Nav1.5 expressed in HEK293 cells assessed as inward peak current by ion-works quattro patch clamp electrophysiology method; assay type: cell-based
Sequence of Sodium channel protein type 5 subunit alpha (Q14524 whole entry): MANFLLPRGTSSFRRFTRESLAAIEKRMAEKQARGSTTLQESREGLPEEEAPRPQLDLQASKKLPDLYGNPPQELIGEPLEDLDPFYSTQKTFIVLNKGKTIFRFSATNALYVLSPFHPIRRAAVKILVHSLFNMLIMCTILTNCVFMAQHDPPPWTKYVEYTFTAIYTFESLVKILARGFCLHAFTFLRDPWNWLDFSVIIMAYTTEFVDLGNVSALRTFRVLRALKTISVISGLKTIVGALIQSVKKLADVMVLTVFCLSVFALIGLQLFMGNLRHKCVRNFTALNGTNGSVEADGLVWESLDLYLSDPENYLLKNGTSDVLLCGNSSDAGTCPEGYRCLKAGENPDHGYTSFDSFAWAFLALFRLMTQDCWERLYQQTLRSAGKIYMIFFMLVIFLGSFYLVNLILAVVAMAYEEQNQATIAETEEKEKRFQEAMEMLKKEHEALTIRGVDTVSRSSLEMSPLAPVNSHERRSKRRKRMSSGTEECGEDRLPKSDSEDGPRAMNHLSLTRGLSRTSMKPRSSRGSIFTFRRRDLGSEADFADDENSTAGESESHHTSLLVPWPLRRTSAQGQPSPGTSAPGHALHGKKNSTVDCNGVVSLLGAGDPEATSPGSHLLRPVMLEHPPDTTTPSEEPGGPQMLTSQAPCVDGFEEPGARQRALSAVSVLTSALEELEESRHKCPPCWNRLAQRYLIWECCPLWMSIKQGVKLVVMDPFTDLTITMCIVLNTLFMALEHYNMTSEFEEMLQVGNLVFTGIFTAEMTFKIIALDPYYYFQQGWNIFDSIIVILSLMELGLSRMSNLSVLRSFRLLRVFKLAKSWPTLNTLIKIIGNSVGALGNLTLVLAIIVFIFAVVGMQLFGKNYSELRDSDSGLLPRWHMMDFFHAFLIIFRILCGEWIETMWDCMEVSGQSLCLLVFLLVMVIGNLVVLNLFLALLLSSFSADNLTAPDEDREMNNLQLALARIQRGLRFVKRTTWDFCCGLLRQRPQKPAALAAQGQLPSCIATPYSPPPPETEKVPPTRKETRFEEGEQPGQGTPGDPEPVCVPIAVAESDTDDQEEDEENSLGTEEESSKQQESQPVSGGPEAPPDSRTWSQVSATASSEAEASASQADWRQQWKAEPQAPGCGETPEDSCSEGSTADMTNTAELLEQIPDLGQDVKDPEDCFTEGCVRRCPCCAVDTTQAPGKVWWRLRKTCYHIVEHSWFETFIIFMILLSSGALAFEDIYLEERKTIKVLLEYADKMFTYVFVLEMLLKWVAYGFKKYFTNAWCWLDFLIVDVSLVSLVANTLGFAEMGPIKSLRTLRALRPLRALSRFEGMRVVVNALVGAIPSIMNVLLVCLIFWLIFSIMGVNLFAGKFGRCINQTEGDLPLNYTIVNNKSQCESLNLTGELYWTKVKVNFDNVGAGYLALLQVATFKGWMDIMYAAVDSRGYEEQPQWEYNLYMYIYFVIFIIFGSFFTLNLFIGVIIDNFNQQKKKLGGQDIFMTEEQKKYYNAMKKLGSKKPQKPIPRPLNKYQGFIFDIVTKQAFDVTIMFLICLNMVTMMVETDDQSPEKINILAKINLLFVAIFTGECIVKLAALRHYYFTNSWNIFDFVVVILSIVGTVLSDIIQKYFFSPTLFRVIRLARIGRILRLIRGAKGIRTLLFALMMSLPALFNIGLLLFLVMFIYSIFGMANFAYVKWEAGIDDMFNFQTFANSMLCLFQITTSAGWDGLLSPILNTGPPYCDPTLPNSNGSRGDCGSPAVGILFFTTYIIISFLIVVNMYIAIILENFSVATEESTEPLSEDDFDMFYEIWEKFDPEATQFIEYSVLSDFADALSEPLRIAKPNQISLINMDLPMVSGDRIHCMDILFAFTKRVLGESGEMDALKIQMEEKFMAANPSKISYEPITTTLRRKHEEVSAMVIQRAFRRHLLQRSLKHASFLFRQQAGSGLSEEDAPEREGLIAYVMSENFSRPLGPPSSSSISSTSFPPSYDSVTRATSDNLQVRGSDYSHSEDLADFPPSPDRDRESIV
In short: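 Stable HEK293 line expressing human NaV1.5, recorded by population patch clamp on the IonWorks Quattro.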

SMILES | IC50 [1] | IC50 [2]
CC[C@H](C)[C@@H]1NC(=O)[C@@H]2CSSC[C@@H]3NC(=O)[C@H](C(C)C)NC(=O)[C@H](CC(C)C)NC(=O)[C@H](CC(N)=O)NC(=O)[C@@H]4CCCN4C(=O)[C@H](CCCNC(=N)N)NC(=O)[C@H](CSSC[C@H](NC(=O)[C@@H](N)CC(=O)O)C(=O)N[C@@H](CC(C)C)C(=O)NCC(=O)N[C@@H](Cc4ccccc4)C(=O)N[C@@H](CCSC)C(=O)N[C@@H](CCCNC(=N)N)C(=O)N[C@@H](CCCCN)C(=O)N2)NC(=O)[C@H](CSSC[C@@H](C(=O)N[C@@H](CCCCN)C(=O)N[C@@H](Cc2ccc(O)cc2)C(=O)N[C@H](C(=O)N[C@@H](Cc2ccccc2)C(N)=O)C(C)C)NC(=O)[C@H](Cc2c[nH]c4ccccc24)NC(=O)[C@H](CCCCN)NC(=O)[C@H](Cc2cnc[nH]2)NC(=O)[C@H]([C@@H](C)O)NC(=O)[C@H](CCCNC(=N)N)NC(=O)[C@H](CO)NC3=O)NC(=O)[C@H](CCCCN)NC(=O)[C@H](CC(=O)O)NC(=O)[C@H](CCC(=O)O)NC(=O)[C@H](CC(=O)O)NC(=O)[C@@H]2CCCN2C1=O (H-DCLGFMRKCIPDEDKCCRPNLVCSRTHKWCKYVF-NH2; disulfide 2-17, 9-23, 16-30) | 0.28 µM | > 5 µM
CC[C@H](C)[C@@H]1NC(=O)[C@@H]2CSSC[C@@H]3NC(=O)[C@H](C(C)C)NC(=O)[C@H](CC(C)C)NC(=O)[C@H](CCCCN)NC(=O)[C@@H]4CCCN4C(=O)[C@H](CCCNC(=N)N)NC(=O)[C@H](CSSC[C@H](NC(=O)[C@@H](N)CC(=O)O)C(=O)N[C@@H](CC(C)C)C(=O)NCC(=O)N[C@@H](Cc4ccccc4)C(=O)N[C@@H](CCSC)C(=O)N[C@@H](CCCNC(=N)N)C(=O)N[C@@H](CCCCN)C(=O)N2)NC(=O)[C@H](CSSC[C@@H](C(=O)N[C@@H](CCCCN)C(=O)N[C@@H](Cc2ccc(O)cc2)C(=O)N[C@H](C(=O)N[C@@H](Cc2ccccc2)C(N)=O)C(C)C)NC(=O)[C@H](Cc2c[nH]c4ccccc24)NC(=O)[C@H](CCCCN)NC(=O)[C@H](Cc2cnc[nH]2)NC(=O)[C@H]([C@@H](C)O)NC(=O)[C@H](CCCNC(=N)N)NC(=O)[C@H](CO)NC3=O)NC(=O)[C@H](CCCCN)NC(=O)[C@H](CC(=O)O)NC(=O)[C@H](CC(N)=O)NC(=O)[C@H](CC(=O)O)NC(=O)[C@@H]2CCCN2C1=O (H-DCLGFMRKCIPDNDKCCRPKLVCSRTHKWCKYVF-NH2; disulfide 2-17, 9-23, 16-30) | 0.63 µM | > 5 µM
CC[C@H](C)[C@@H]1NC(=O)[C@@H]2CSSC[C@@H]3NC(=O)[C@H](C(C)C)NC(=O)[C@H](CC(C)C)NC(=O)[C@H](CC(N)=O)NC(=O)[C@@H]4CCCN4C(=O)[C@H](CCCNC(=N)N)NC(=O)[C@H](CSSC[C@H](NC(=O)[C@@H](N)CC(=O)O)C(=O)N[C@@H](CC(C)C)C(=O)NCC(=O)N[C@@H](Cc4ccccc4)C(=O)N[C@@H](CCSC)C(=O)N[C@@H](CCCNC(=N)N)C(=O)N[C@@H](CCCCN)C(=O)N2)NC(=O)[C@H](CSSC[C@@H](C(=O)N[C@@H](CCCCN)C(N)=O)NC(=O)[C@H](Cc2c[nH]c4ccccc24)NC(=O)[C@H](CCCCN)NC(=O)[C@H](Cc2cnc[nH]2)NC(=O)[C@H]([C@@H](C)O)NC(=O)[C@H](CCCNC(=N)N)NC(=O)[C@H](CO)NC3=O)NC(=O)[C@H](CCCCN)NC(=O)[C@H](CC(=O)O)NC(=O)[C@H](CC(N)=O)NC(=O)[C@H](CC(=O)O)NC(=O)[C@@H]2CCCN2C1=O (H-DCLGFMRKCIPDNDKCCRPNLVCSRTHKWCK-NH2; disulfide 2-17, 9-23, 16-30) | > 5 µM | > 5 µM
